According to ChEMBL document CHEMBL3352752, “Towards the development of chromone-based MEK1/2 modulators” (Eur J Med Chem, 2014):
Calls of active or inactive are those of the source. No cut-off for these calls is given here.

Experiments:
[1] = Inhibition of constitutively activated GST-tagged human MEK1 S218D/[…] (MEK1DD) mutant assessed blocking of increase in bovine MBP kinase activity of recombinant His6-tagged ERK2 using [gamma32P]ATP by liquid scintillation counting method
Outline: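 GST-MEK1DD (50 ng) preincubated 30 min at 30 °C with inhibitor or vehicle and 50 μM ATP plus 5 μCi [γ-32P]ATP, in 20 mM Hepes, 10 mM MgCl2, 1 mM DTT, pH 7.4. His6-ERK2 (300 ng, E. coli-expressed) added for 30 min, then MBP (0.2 mg/mL) for 10 min. Controls run without ERK2. Stopped with Laemmli buffer. IC50 from duplicate determinations.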

A549 = assay: Antiproliferative activity against human A549 cells after 5 days by WST1 assay; assay type: functional, cell-based; details: A549, 120 h
Outline: (§1)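 Cells seeded at 2×10^3 (HCT 116, HT-29) or 1.2×10^3 (A-375, A549) per well in DMEM with 10% FBS, 2 mM glutamine and antibiotics. Compounds added in DMSO, with medium changed daily for 5 days. WST-1 then added for 1 h. Absorbance read at 450 nm, reference 620 nm. Triplicate wells.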

[2] = target: Dual specificity mitogen-activated protein kinase kinase 1 (Homo sapiens) (UniProt Q02750); assay: Inhibition of MEK1 (unknown origin) at 1 uM
A-375 = assay: Antiproliferative activity against human A375 cells after 5 days by WST1 assay; assay type: functional, cell-based; details: A-375, 120 h; outline: as §1
[3] = target: Dual specificity mitogen-activated protein kinase kinase MEK1/2 (Rattus norvegicus, UniProt Q01986+P36506); assay: Inhibition of MEK1/2 in rat IEC6 cells assessed as reduction in ERK1/2 loop phosphorylation dosed 30 mins before to stimulation with 10% serum for 5 mins by immunoblotting method
Outline: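 IEC-6 cells grown in DMEM/10% FBS, then made quiescent at 95% confluence in serum-free DMEM-Ham's F-12 (1:1) with 15 mM Hepes pH 7.4 and 0.1% BSA for 24 h. Compounds added in DMSO. Lysates immunoblotted for phospho-ERK1/2 (Thr202/Tyr204), with total ERK1/2 and HSC70 as loading controls. Bands quantified by densitometry. IC50 from triplicate determinations.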

HT-29 = assay: Antiproliferative activity against human HT-29 cells after 5 days by WST1 assay; assay type: functional, cell-based; details: HT-29, 120 h; outline: as §1
[4] = Antiproliferative activity against human HCT116 cells after 5 days by WST1 assay; assay type: functional, cell-based; details: HCT-116, 120 h; outline: as §1
Homo sapiens = species on record: Homo sapiens; assay: Potency index, ratio of IC50 for PD98059 to IC50 for test compound against constitutively activated GST-tagged human MEK1 S218D/[…] (MEK1DD) mutant

Sequence of Dual specificity mitogen-activated protein kinase kinase 1 (Homo sapiens) (Q02750 whole entry): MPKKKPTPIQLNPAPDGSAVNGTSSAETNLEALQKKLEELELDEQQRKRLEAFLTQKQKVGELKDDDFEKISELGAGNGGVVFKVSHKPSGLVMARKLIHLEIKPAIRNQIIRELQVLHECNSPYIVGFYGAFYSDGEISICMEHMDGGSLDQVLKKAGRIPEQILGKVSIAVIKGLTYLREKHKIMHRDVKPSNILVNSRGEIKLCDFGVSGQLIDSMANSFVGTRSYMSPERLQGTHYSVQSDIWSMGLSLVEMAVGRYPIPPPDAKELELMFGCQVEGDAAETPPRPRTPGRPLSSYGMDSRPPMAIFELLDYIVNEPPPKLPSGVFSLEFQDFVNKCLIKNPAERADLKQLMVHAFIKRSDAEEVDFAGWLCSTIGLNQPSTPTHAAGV

Structure (SMILES)	IC50 [1]	IC50 [3]	further results
COc1cccc(-c2cc(=O)c3cc(Cl)cc(NCCCO)c3o2)c1N	0.03 µM	1.6 µM	IC50 (A549): 12 µM; inhibition [2]: Active; IC50 (A-375): 5.9 µM; IC50 (HT-29): 1.6 µM; IC50 [4]: 10.3 µM; Ratio IC50 (Homo sapiens): < 100
COc1cccc(-c2cc(=O)c3cc(Cl)cc(CCCN)c3o2)c1N	4.4 µM	–	–
COc1cccc(-c2cc(=O)c3cc(Cl)ccc3o2)c1N	6.4 µM	> 100 µM	–
CCCCNc1cc(Cl)cc2c(=O)cc(-c3cccc(OC)c3N)oc12	1.9 µM	> 100 µM	–
COCCCNc1cc(Cl)cc2c(=O)cc(-c3cccc(OC)c3N)oc12	9.1 µM	> 100 µM	–
CCOc1cccc(-c2cc(=O)c3ccccc3o2)c1N	1.9 µM	1 µM	–
COc1cccc(-c2cc(=O)c3cccc(NCCCO)c3o2)c1N	–	0.097 µM	–
COc1cccc(-c2cc(=O)c3cc(Cl)cc(NCc4ccccc4)c3o2)c1N	1.4 µM	> 100 µM	–
COc1cccc(-c2cc(=O)c3cc(Cl)cc(NCCCN)c3o2)c1N	10.3 µM	> 100 µM	–
COc1cccc(-c2cc(=O)c3cc(Cl)cc(NCC[C@H](O)CO)c3o2)c1N	0.22 µM	3.1 µM	IC50 (A549): 17.4 µM; IC50 (A-375): 10.5 µM; IC50 (HT-29): 3.7 µM; IC50 [4]: 13 µM
COc1cccc(-c2cc(=O)c3ccccc3o2)c1N	2 µM	4.2 µM	IC50 (HT-29): 4 µM
COc1cccc(-c2cc(=O)c3cc(Cl)cc(NC4CCOCC4)c3o2)c1N	1.1 µM	> 100 µM	–
COc1cccc(-c2cc(=O)c3cc(Cl)cc(NCCCN(C)C)c3o2)c1N	6.8 µM	> 100 µM	–
COc1cccc(-c2cc(=O)c3cccc(NCC[C@H](O)CO)c3o2)c1N	–	0.073 µM	–
COc1cccc(-c2cc(=O)c3cc(Cl)cc(NC(C)C)c3o2)c1N	2.7 µM	> 100 µM	–
